This note sets out measurements from ChEMBL document CHEMBL4334447, “Discovery of 4-Aminoquinoline-3-carboxamide Derivatives as Potent Reversible Bruton's Tyrosine Kinase Inhibitors for the Treatment of Rheumatoid Arthritis” (J Med Chem, 2019).

Data set [1] is described as follows: Clearance in Sprague-Dawley rat at 2 mg/kg, iv by LC-MS/MS analysis. The class given is ADME, organism-based. As to conditions: in vivo. Summed up:
(§1)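 Male Sprague-Dawley rats (187-205 g, n=6 per route). IV group: 2 mg/kg by tail vein in 10% DMSO/90% PEG400, fed animals. Oral group: 5 mg/kg as a 0.5% methylcellulose suspension, fasted animals. Jugular cannula blood taken pre-dose and from 0.033 h (iv only) to 24 h. Plasma stored at -20 °C and analysed by LC-MS/MS.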

The target of data set [2] is Tyrosine-protein kinase Fyn (Homo sapiens, UniProt P06241). Kind of data set: Inhibition of human full-length recombinant FYN using KVEKIGEGTYGVVYK as substrate measured after 40 mins in presence of [gamma-33P]-ATP by scintillation counting analysis. Summed up:
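Started with Mg/ATP; 40 min at room temperature. Stopped with 0.5% phosphoric acid, spotted onto P30 filtermat, washed, scintillation counted. Mean of ≥3 assays in triplicate.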

Data set [3] is described as follows: Half life in Sprague-Dawley rat at 2 mg/kg, iv by LC-MS/MS analysis. As to conditions: in vivo. The format is ADME, organism-based. Summed up:
as §1

Chain of Tyrosine-protein kinase Fyn (P06241 whole entry): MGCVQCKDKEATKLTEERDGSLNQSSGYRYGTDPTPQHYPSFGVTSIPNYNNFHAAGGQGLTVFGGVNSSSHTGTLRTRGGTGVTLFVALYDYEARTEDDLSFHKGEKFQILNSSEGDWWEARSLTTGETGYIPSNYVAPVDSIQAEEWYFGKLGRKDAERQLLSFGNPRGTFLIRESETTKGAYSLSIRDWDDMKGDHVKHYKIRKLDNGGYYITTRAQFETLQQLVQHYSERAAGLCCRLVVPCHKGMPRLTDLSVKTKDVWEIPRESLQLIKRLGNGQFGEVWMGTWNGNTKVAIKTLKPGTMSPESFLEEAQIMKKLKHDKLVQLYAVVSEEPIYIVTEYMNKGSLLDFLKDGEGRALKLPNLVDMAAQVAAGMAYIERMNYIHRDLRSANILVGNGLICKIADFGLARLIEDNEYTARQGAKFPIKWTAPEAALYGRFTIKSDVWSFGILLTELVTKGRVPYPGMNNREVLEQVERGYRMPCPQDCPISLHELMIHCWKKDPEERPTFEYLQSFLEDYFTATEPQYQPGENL

As a reminder, the clearance is a measure of how efficiently the substance is removed, as volume per time. A higher clearance goes with efficient removal. Usually IC50 stands for the point on the concentration scale where inhibition reaches its midpoint. A word on the half-life: it is the time needed for the level to fall by half in the phase considered. The compound `COc1cc2cn[nH]c2cc1-c1ccc(F)c2c(N)c(C(N)=O)cnc12` came in with a clearance in data set [1] of 20.8 mL/min/kg. The IC50 in data set [2] came to 165 nM. In data set [3], the half-life is 1.2 h.
